According to ChEMBL document CHEMBL1140750, “Dynamic combinatorial mass spectrometry leads to metallo-beta-lactamase inhibitors” (J Med Chem, 2008):

What was measured:
[1] = Inhibition of Bacillus cereus metallo-beta-lactamase BcII by dynamic combinatorial mass spectrometry
How it was run: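 BcII enzyme was preincubated with inhibitor at room temperature in 20 mM HEPES pH 7.0 with 20 µg/mL BSA; inhibitors came from 10 mM DMSO stocks. Imipenem substrate was then added at 20–200 µM, with at least two inhibitor concentrations plus a no-inhibitor control. Hydrolysis was followed by absorbance at 300 or 482 nm at 30 °C. Ki was derived from initial rates by Hanes linearization.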

[2] = Inhibition of metallo-beta-lactamase IMP1

Structure (SMILES) | Ki [1] [µM] | IC50 [2] [µM]
CC(=O)Nc1ccc(C(=O)N[C@H](CS)C(=O)O)cc1 | 13.5 | –
CC(C)(C)c1ccc(C(=O)N[C@H](CS)C(=O)O)cc1 | 8.4 | –
O=C(O)C(S)C(S)C(=O)O (stereo not given) | 125 | –
O=C(NC(CS)C(=O)O)c1ccccc1 (single isomer, unassigned; 9b) | 0.74 | –
O=C(CCc1ccccc1)NC(CS)C(=O)O (single isomer, unassigned; 9f) | 73 | –

Results, then the compound that gave them:

Ki [1] [µM] | IC50 [2] [µM] | Structure (SMILES)
28 | – | O=C(NC(CS)C(=O)O)c1ccccc1 (single isomer, unassigned; 9a)
154 | – | O=C(Cc1ccccc1)NC(CS)C(=O)O (single isomer, unassigned; 9c)
53 | – | O=C(Cc1ccccc1)NC(CS)C(=O)O (single isomer, unassigned; 9d)
44 | – | O=C(CCc1ccccc1)NC(CS)C(=O)O (single isomer, unassigned; 9e)
– | 170 | O=C(O)CCS [MERCAPTOPROPIONIC ACID]
